Several values for one entry are separate records, joined by “and”; a condition that tells them apart may be missing. Identical values can stand only once.
What was measured:
Canis familiaris [1] = species: Canis familiaris; test: In vitro electrophysiological evaluation in canine cardiac ventricular muscle reported as % change for conduction time(CT) at 10 uM; Minimal (<10% decrease or increase in Vmax).; format: functional, Canis lupus familiaris, Muscle tissue
Outline: (§1)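 Canine right ventricle and papillary muscle strips in oxygenated Tyrode's solution, fitted with stimulating and recording electrodes. The extra-stimulus conduction-interval method was adapted for in vitro use. FRP and CT were read from a conduction-interval curve before and after various compound concentrations, and expressed as percent change from control. Compounds were taken from 10 mM deionized-water stock into Tyrode's. Each strip was used once as its own control.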

Canis familiaris [2] = species: Canis familiaris; test: In vitro electrophysiological activity in canine cardiac occurred is 100 uM.; format: functional, Canis lupus familiaris, Heart
Canis familiaris [3] = species: Canis familiaris; test: In vitro electrophysiological evaluation in canine cardiac Purkinje fibres reported as maximum percent change Vmax concentration range of 0.1-100 uM; Minimal (<10% decrease or increase in Vmax).; format: functional; details: Canis lupus familiaris; Purkinje fiber
Outline: (§2)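 Canine cardiac Purkinje fibres, intracellular microelectrode recording, paced at a basic cycle length of 1 s. APD95 and Vmax read simultaneously. Compound: 10 mM stock in deionized water, diluted into Tyrode's solution, tested over the stated concentration range. Each fibre used once as its own control. Result is % change from control, given at 10 µM or as the maximum with its concentration. M = <10% decrease or an increase in Vmax.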

Canis familiaris [4] = species: Canis familiaris; test: In vitro electrophysiological evaluation in canine cardiac Purkinje fibres reported as percent change Vmax at 10 uM at concentration range of 0.1-100 uM; Minimal (<10% decrease or increase in Vmax).; format: functional, organism-based; details: Canis lupus familiaris, Purkinje fiber; outline: as §2
Canis familiaris [5] = species: Canis familiaris; test: In vitro electrophysiological evaluation in canine cardiac ventricular muscle reported as maximum % change for conduction time(CT); Minimal (<10% decrease or increase in […]).; format: functional, Canis lupus familiaris, Muscle tissue; outline: as §1
Canis familiaris [6] = species: Canis familiaris; test: In vitro electrophysiological evaluation in canine cardiac ventricular muscle reported as maximum % change for functional refractory period (FRP); concentration at which it occurred is 10 uM.; design: species or system Canis lupus familiaris, Muscle tissue; outline: as §1
Canis familiaris [7] = species: Canis familiaris; test: In vitro electrophysiological evaluation in canine cardiac Purkinje fibres reported as % change for action potential duration at a concentration of 10 uM; format: functional, Canis lupus familiaris, Purkinje fiber; outline: as §2
Canis familiaris [8] = species: Canis familiaris; test: In vitro electrophysiological evaluation in canine cardiac ventricular muscle reported as % change for the functional refractory period (FRP) at 10 uM; design: species or system Canis lupus familiaris, Muscle tissue; outline: as §1
Canis familiaris [9] = species: Canis familiaris; test: In vitro electrophysiological evaluation in canine cardiac Purkinje fibres reported as % change for action potential duration at 10 uM at 0.1-100 uM concentration range; format: functional, Canis lupus familiaris, Purkinje fiber; outline: as §2
Canis familiaris [10] = test: Mean arterial blood pressure was determined by intraduodenal administration of two dosages of 10 mg/kg (low dose) of compound in anesthetized dogs. Value was reported for experiment 1; format: functional, Canis lupus familiaris
Outline: (§3)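 Anesthetized dogs, usually given two intraduodenal doses, with the second dose cumulative (low/high). Left ventricular FRP and CT were determined at 15, 30 and 45 min after dosing. HR and BP were measured during nonpacing intervals. Values are % change from control at low/high dose, for individual animals. The vehicle-stability set used 5% dextrose in water/tragacanth (n = 8).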

Canis familiaris [11] = species: Canis familiaris; test: In vitro electrophysiological evaluation in canine cardiac Purkinje fibres reported as percent change Vmax at 10 uM at concentration range of 5-50 uM; format: functional; details: Canis lupus familiaris, Purkinje fiber
Outline: (§4)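 Canine cardiac Purkinje fibers, intracellular recording, paced at a basic cycle length of 1 s. APD95 and Vmax are recorded together across cumulative concentrations. Compound is a 10 mM aqueous stock diluted into Tyrode's solution. Each fiber is used once as its own control. Readouts are percent change from control at 10 μM, and the maximum change with the concentration where it occurred.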

Canis familiaris [12] = species: Canis familiaris; test: In vitro electrophysiological evaluation in canine cardiac Purkinje fibres reported as percent change Vmax at 10 uM at concentration range of 0.1-100 uM; format: functional; details: Canis lupus familiaris, Purkinje fiber; outline: as §4
Canis familiaris [13] = species: Canis familiaris; test: In vitro electrophysiological evaluation in canine cardiac ventricular muscle reported as % change for the functional refractory period (FRP) at 10 uM at concentration range of 0.1-100 uM; design: species or system Canis lupus familiaris, Muscle tissue; outline: as §1
Canis familiaris [14] = test: Conduction time was determined by intraduodenal administration of two dosages of 10 mg/kg (low dose) of compound in anesthetized dogs. Value was reported for experiment 2; format: functional, Canis lupus familiaris
Outline: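 Anesthetized dogs; compound given intraduodenally, generally as two doses, the second a cumulative (high) dose. LV functional refractory period and conduction time measured 15, 30 and 45 min after dosing; heart rate and blood pressure measured during nonpacing intervals. Values are % change from control, given per individual animal. Active if FRP or CT prolonged by ≥12%.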

Canis familiaris [15] = test: Heart rate was determined by intraduodenal administration of two dosages of 10 mg/kg (low dose) of compound in anesthetized dogs. Value was reported for experiment 2; format: functional, Canis lupus familiaris
Outline: (§5)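 Anesthetized dogs given the compound intraduodenally, generally as two doses with the second a cumulative total (low/high). FRP and CT measured at 15, 30 and 45 min after dosing. HR and BP taken during nonpacing intervals. Values are percent change from control per animal. Activity criterion is FRP or CT prolonged ≥12%. Vehicle: 5% dextrose in water/tragacanth.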

Canis familiaris [16] = species: Canis familiaris; test: In vitro electrophysiological evaluation in canine cardiac Purkinje fibres reported as % change for action potential duration at 10 uM at 0.1-30 uM concentration range; format: functional, Canis lupus familiaris, Purkinje fiber; outline: as §2
Canis familiaris [17] = species: Canis familiaris; test: In vitro electrophysiological evaluation in canine cardiac Purkinje fibres reported as % change for action potential duration at 10 uM at 5-50 uM concentration range; format: functional, Canis lupus familiaris, Purkinje fiber; outline: as §4
Canis familiaris [18] = test: Mean arterial blood pressure was determined by intraduodenal administration of two dosages of 10 mg/kg (low dose) of compound in anesthetized dogs. Value was reported for experiment 2; format: functional, Canis lupus familiaris; outline: as §3
Canis familiaris [19] = species: Canis familiaris; test: In vitro electrophysiological activity in canine cardiac occurred is 30 uM.; format: functional, Canis lupus familiaris, Heart
Canis familiaris [20] = test: Left ventricular refractory period was determined by intraduodenal administration of two dosages of 30 mg/kg (high dose)of compound in anesthetized dogs. Value was reported for experiment 2; format: functional, Canis lupus familiaris, Cardiac ventricle; outline: as §3
Canis familiaris [21] = test: Heart rate was determined by intraduodenal administration of two dosages of 30 mg/kg (high dose) of compound in anesthetized dogs. Value was reported for experiment 2; format: functional, Canis lupus familiaris; outline: as §5
Canis familiaris [22] = species: Canis familiaris; test: In vitro electrophysiological evaluation in canine cardiac Purkinje fibres reported as percent change Vmax at 10 uM at concentration range of 0.1-30 uM; format: functional; details: Canis lupus familiaris, Purkinje fiber; outline: as §2
Canis familiaris [23] = test: Conduction time was determined by intraduodenal administration of two dosages of 10 mg/kg (low dose) of compound in anesthetized dogs. Value was reported for experiment 1; format: functional, Canis lupus familiaris; outline: as §5
Canis familiaris [24] = test: Mean arterial blood pressure was determined by intraduodenal administration of two dosages of 30 mg/kg(high dose) of compound in anesthetized dogs. Value was reported for experiment 2; format: functional, Canis lupus familiaris; outline: as §3
Canis familiaris [25] = test: Conduction time was determined by intraduodenal administration of two dosages of 30 mg/kg (high dose)of compound in anesthetized dogs. Value was reported for experiment 1; format: functional, Canis lupus familiaris; outline: as §5
Canis familiaris [26] = species: Canis familiaris; test: (§6) In vitro electrophysiological evaluation in canine cardiac occurred is 100 uM.; format: functional; details: Canis lupus familiaris; Heart
Canis familiaris [27] = test: Left ventricular refractory period was determined by intraduodenal administration of two dosages of 10 mg/kg (low dose) of compound in anesthetized dogs. Value was reported for experiment 2; format: functional, Canis lupus familiaris, Cardiac ventricle; outline: as §3
Canis familiaris [28] = test: Mean arterial blood pressure was determined by intraduodenal administration of two dosages of 30 mg/kg (high dose)of compound in anesthetized dogs. Value was reported for experiment 1; format: functional, Canis lupus familiaris; outline: as §3
Canis familiaris [29] = species: Canis familiaris; test: as §6; format: functional, organism-based; details: Canis lupus familiaris; Heart
Canis familiaris [30] = test: Conduction time was determined by intraduodenal administration of two dosages of 30 mg/kg (high dose) of compound in anesthetized dogs. Value was reported for experiment 2; format: functional, Canis lupus familiaris; outline: as §5
Canis familiaris [31] = test: Left ventricular refractory period was determined by intraduodenal administration of two dosages of 10 mg/kg (low dose) of compound in anesthetized dogs. Value was reported for experiment 1; format: functional, Canis lupus familiaris, Cardiac ventricle; outline: as §3
Canis familiaris [32] = species: Canis familiaris; test: In vitro electrophysiological activity in canine cardiac occurred is 50 uM.; format: functional, Canis lupus familiaris, Heart
Canis familiaris [33] = species: Canis familiaris; test: In vitro electrophysiological evaluation in canine cardiac ventricular muscle reported as % change for conduction time(CT) at 10 uM at 0.1-100 uM concentration range; format: functional, Canis lupus familiaris, Muscle tissue
Outline: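 Canine right ventricular/papillary muscle strips in oxygenated Tyrode's, extracellular extra-stimulus conduction-interval method. FRP and CT are read from conduction-interval curves before and during rising concentrations. Compound is a 10 mM aqueous stock diluted into Tyrode's. Each strip is used once as its own control. Readouts are percent change from control at 10 μM, plus the maximum change with its concentration.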

Canis familiaris [34] = test: Heart rate was determined by intraduodenal administration of two dosages of 10 mg/kg (low dose) of compound in anesthetized dogs. Value was reported for experiment 1; format: functional, Canis lupus familiaris; outline: as §5
Canis familiaris [35] = test: Left ventricular refractory period was determined by intraduodenal administration of two dosages(high dose) of 30 mg/kg of compound in anesthetized dogs. Value was reported for experiment 1; format: functional, Canis lupus familiaris, Cardiac ventricle; outline: as §3
Canis familiaris [36] = species: Canis familiaris; test: In vitro electrophysiological evaluation in canine cardiac ventricular muscle reported as maximum % change for functional refractory period (FRP) at 0.1-100 uM concentration range; concentration at which it occurred is 100 uM.; design: species or system Canis lupus familiaris, Muscle tissue; outline: as §1
Canis familiaris [37] = species: Canis familiaris; test: In vitro electrophysiological evaluation in canine cardiac ventricular muscle reported as maximum % change for functional refractory period (FRP) at 0.1-100 uM concentration range; concentration at which it occurred is 10 uM.; design: species or system Canis lupus familiaris, Muscle tissue; outline: as §1
Canis familiaris [38] = test: Heart rate was determined by intraduodenal administration of two dosages of 30 mg/kg (high dose)of compound in anesthetized dogs. Value was reported for experiment 1; format: functional, Canis lupus familiaris; outline: as §5
Canis familiaris [39] = species: Canis familiaris; test: In vitro electrophysiological evaluation in canine cardiac occurred is 30 uM.; format: functional; details: Canis lupus familiaris; Heart

## Cl.O=C1C2CCN(CC2)C1CCCc1ccccc1 (stereo unspecified)
Canis familiaris [1]
  CT: <10%
Canis familiaris [2]
  APD95: -38% and -35%
Canis familiaris [3]
  Vmax: < 10%
Canis familiaris [4]
  Vmax: < 10%
Canis familiaris [5]
  CT: <10%
Canis familiaris [6]
  FRP: 5%
Canis familiaris [7]
  APD95: -6%
Canis familiaris [8]
  FRP: 5%
Canis familiaris [9]
  APD95: 1%

## C=C[C@H]1CN2CC[C@H]1C[C@@H]2[C@@H](O)c1ccnc2ccc(OC)cc12 [QUINIDINE]
Canis familiaris [10]
  Mean blood pressure: 2%
Canis familiaris [11]
  Vmax: -11%
Canis familiaris [12]
  Vmax: -10%
Canis familiaris [13]
  FRP: 21% [middle of 4 runs]
Canis familiaris [14]
  CT: 10%
Canis familiaris [15]
  HR: -18%
Canis familiaris [16]
  APD95: -21%
Canis familiaris [17]
  APD95: -9%
Canis familiaris [18]
  Mean blood pressure: -7%
Canis familiaris [19]
  APD95: -39%
Canis familiaris [20]
  LV FRP: 28%
Canis familiaris [21]
  HR: -39%
Canis familiaris [22]
  Vmax: < 10%
Canis familiaris [2]
  APD95: -24%
Canis familiaris [23]
  CT: 7%
Canis familiaris [24]
  Mean blood pressure: 15%
Canis familiaris [25]
  CT: 51%
Canis familiaris [26]
  Vmax: -40%
Canis familiaris [27]
  LV FRP: 16%
Canis familiaris [28]
  Mean blood pressure: -4%
Canis familiaris [29]
  Vmax: -53%
Canis familiaris [30]
  CT: 38%
Canis familiaris [31]
  LV FRP: 13%
Canis familiaris [32]
  APD95: -19%
Canis familiaris [7]
  APD95: -9%
Canis familiaris [33]
  CT: 17% and 11% and <10%
Canis familiaris [34]
  HR: -22%
Canis familiaris [35]
  LV FRP: 20%
Canis familiaris [36]
  FRP: 27% and 24% and 46%
Canis familiaris [37]
  FRP: 22%
Canis familiaris [38]
  HR: -42%
Canis familiaris [39]
  Vmax: -19%
